# How the values were obtained:
# [1] = target: T1, Sterol O-acyltransferase 1 (Rattus norvegicus) (UniProt O70536); assay: Tested in vitro for acyl coenzyme A:cholesterol acyltransferase (ACAT) activity in rat liver microsome at a concentration of 1 micro g/mL; format: microsomes
# T1 sequence (whole entry): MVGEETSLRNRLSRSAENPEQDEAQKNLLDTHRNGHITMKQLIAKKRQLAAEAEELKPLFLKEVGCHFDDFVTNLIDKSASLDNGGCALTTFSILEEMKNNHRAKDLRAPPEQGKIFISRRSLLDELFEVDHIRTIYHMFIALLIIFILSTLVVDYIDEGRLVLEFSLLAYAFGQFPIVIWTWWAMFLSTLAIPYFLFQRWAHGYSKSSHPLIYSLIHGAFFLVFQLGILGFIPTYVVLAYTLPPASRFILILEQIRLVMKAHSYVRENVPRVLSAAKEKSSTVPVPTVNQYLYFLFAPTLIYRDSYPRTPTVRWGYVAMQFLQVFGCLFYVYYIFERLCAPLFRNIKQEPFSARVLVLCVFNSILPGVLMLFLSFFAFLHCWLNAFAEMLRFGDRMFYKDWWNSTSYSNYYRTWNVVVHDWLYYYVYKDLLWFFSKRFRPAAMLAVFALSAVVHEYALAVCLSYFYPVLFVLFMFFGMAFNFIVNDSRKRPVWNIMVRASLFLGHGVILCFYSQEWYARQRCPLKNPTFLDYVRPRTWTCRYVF
# How it was run: (§1)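 Enzyme source was hepatic microsomes from cholesterol-fed rats, 60 μg microsomal protein per reaction, with 90 μM radiolabeled oleoyl-CoA. Cholesterol ester formed was separated by TLC and quantified by scintillation counting. Compounds were tested at a single fixed concentration of 1 or 10 μg/mL, and results were given as percent inhibition of enzyme activity.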
# [2] = target: T1, Sterol O-acyltransferase 1 (Rattus norvegicus); assay: In vitro acyl coenzyme A:cholesterol acyltransferase (ACAT) activity in rat liver microsome at a concentration of 10 micro g/mL; format: microsomes; how it was run: as §1
# Rattus norvegicus = assay: Tested in vivo for anti-hypercholesterolaemic activity in male Sprague-Dawley rat.; format: functional
# How it was run: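 Compound was given at 0.03% w/w in the diet (about 30 mg/kg/day). Basal-diet rats (n = 4) gave a baseline that was subtracted. Plasma cholesterol was measured enzymatically, and the result was expressed as percent change versus undosed controls.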
# [3] = target: T2, Sterol O-acyltransferase 1 (Rattus norvegicus, UniProt O70536); assay: Inhibition of acyl coenzyme A:cholesterol acyltransferase (ACAT) activity in rat liver microsome; format: microsomes
# T2 sequence (O70536 whole entry): T1 sequence (whole entry)
# How it was run: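 The assay used rat hepatic microsomes from cholesterol-fed animals (60 μg protein) and 90 μM radiolabeled oleoyl-CoA. Cholesterol ester product was resolved by TLC and counted by scintillation. IC50 was the concentration inhibiting 50% of enzyme activity.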
smiles,measurement,setting,value
COc1ccccc1-c1nc(S)[nH]c1-c1ccccc1OC,inhibition,[1],0%
C[C@@]1(O)CC(=O)OC(CSc2nc(-c3ccc(Cl)cc3)c(-c3ccc(Cl)cc3)[nH]2)C1 (stereo partly specified),inhibition,[2],98%
same,Change,Rattus norvegicus,-11%
same,IC50,[3],0.18 µM
C[C@@]1(O)CC(=O)OC(CSc2nc(-c3ccccc3)c[nH]2)C1 (stereo partly specified),inhibition,[2],0%
Clc1cccc(-c2[nH]c(SCC3CCCCO3)nc2-c2ccccc2)c1 (stereo unspecified),inhibition,[1],90%
same,IC50,[3],0.56 µM
CC(O)(CC(=O)OC(C)(C)C)CC(O)CSc1nc2c3ccccc3c3ccccc3c2[nH]1 (stereo unspecified),inhibition,[1],41%
C[C@]1(O)CC(=O)OC(CSc2nc(-c3ccccc3)n(-c3ccccc3)n2)C1 (stereo partly specified),inhibition,[1],12%
C[C@@]1(O)CC(=O)O[C@@H](CS(=O)(=O)c2nc(-c3ccccc3)c(-c3ccccc3)[nH]2)C1,inhibition,[2],23%
CO[C@H]1O[C@H](CSc2nc(-c3ccccc3)c(-c3ccccc3)[nH]2)[C@@H](O)[C@H](O)[C@@H]1O,inhibition,[1],52%
Sc1nc(-c2ccccc2Cl)c(-c2ccccc2Cl)[nH]1,inhibition,[2],27%
C[C@@]1(O)CC(=O)O[C@@H](CSc2nc(-c3ccccc3)c(-c3ccccc3)s2)C1.C[C@]1(O)CC(=O)O[C@@H](CSc2nc(-c3ccccc3)c(-c3ccccc3)s2)C1,inhibition,[2],4%
CC1=CC(=O)OC(CSc2nc(-c3ccc(C)cc3)c(-c3ccc(C)cc3)[nH]2)C1 (stereo unspecified),inhibition,[2],97%
same,IC50,[3],0.28 µM
CC1=CC(=O)OC(CSc2nc(-c3ccccc3Cl)c(-c3ccccc3Cl)[nH]2)C1 (stereo unspecified),inhibition,[2],95%
same,IC50,[3],1.7 µM
CC(O)(CC(=O)OC(C)(C)C)CC(O)CSc1nc(-c2ccc(Cl)cc2)c(-c2ccc(Cl)cc2)[nH]1 (stereo unspecified),inhibition,[2],97%
same,Change,Rattus norvegicus,-53%
same,IC50,[3],0.25 µM
O=C1CCCC(CSc2nc(-c3ccccc3)c(-c3ccccc3)[nH]2)O1 (stereo unspecified),inhibition,[2],95%
same,Change,Rattus norvegicus,16%
same,IC50,[3],0.74 µM
COC(CSc1nc(-c2ccccc2)c(-c2ccccc2)[nH]1)OC,inhibition,[2],99%
same,IC50,[3],0.58 µM
Clc1ccccc1-c1[nH]c(SCC2CCCCO2)nc1-c1ccccc1 (stereo unspecified),inhibition,[1],76%
Clc1ccc(-c2[nH]c(SCC3CCCCO3)nc2-c2ccccc2)cc1 (stereo unspecified),inhibition,[1],87%
CC1=CC(=O)OC(CSc2nc(-c3cccc(Cl)c3)c(-c3cccc(Cl)c3)[nH]2)C1 (stereo unspecified),inhibition,[2],98%
same,IC50,[3],0.44 µM
CO[C@H]1C[C@@](C)(O)C[C@H](CSc2nc(-c3ccccc3)c(-c3ccccc3)[nH]2)O1,inhibition,[1],89%
same,IC50,[3],0.28 µM
CO[C@@H]1C[C@@](C)(O)C[C@H](CSc2nc(-c3ccccc3)c(-c3ccccc3)[nH]2)O1,inhibition,[1],93%
same,IC50,[3],0.082 µM
O=C1CCC(CSc2nc(-c3ccccc3)c(-c3ccccc3)[nH]2)N1 (stereo unspecified),inhibition,[1],87%
same,IC50,[3],0.36 µM
CCSc1nc(-c2ccccc2)c(-c2ccccc2)[nH]1,inhibition,[2],99%
same,IC50,[3],0.77 µM
C[C@@]1(O)CC(O)O[C@@H](CSc2nc(-c3ccccc3)c(-c3ccccc3)[nH]2)C1 (stereo partly specified),inhibition,[1],94%
same,IC50,[3],0.16 µM
CCOC(=O)CC(C)(O)CC(O)CSc1nc(-c2ccccc2)c(-c2ccccc2)[nH]1 (stereo unspecified),inhibition,[1],91%
same,IC50,[3],0.28 µM
CC(O)(CC(=O)[O-])CC(O)CSc1nc(-c2ccccc2)c(-c2ccccc2)[nH]1.[Na+] (stereo unspecified),inhibition,[2],66%
same,Change,Rattus norvegicus,-33%
C[C@@]1(O)CC(=O)OC(CSc2nc(-c3ccccc3Cl)c(-c3ccccc3Cl)[nH]2)C1 (stereo partly specified),inhibition,[2],99%
same,IC50,[3],0.14 µM
c1ccc(CSc2nc(-c3ccccc3)c(-c3ccccc3)[nH]2)cc1,inhibition,[1],90%
same,IC50,[3],0.29 µM
O=C1CCCC(CSc2nc(-c3ccccc3)c(-c3ccccc3)[nH]2)N1 (stereo unspecified),inhibition,[1],86%
same,IC50,[3],0.61 µM
C[C@@]1(O)CC(=O)OC(CSc2nc(-c3ccc(F)cc3)c(-c3ccc(F)cc3)[nH]2)C1 (stereo partly specified),inhibition,[2],97%
same,IC50,[3],0.79 µM
CCOC(CSc1nc(-c2ccco2)c(-c2ccco2)[nH]1)OCC,inhibition,[1],34%
O=C(O)CCCCCSc1nc(-c2ccccc2Cl)c(-c2ccccc2Cl)[nH]1,inhibition,[2],20%
O=C1CCC(CSc2nc(-c3ccccc3)c(-c3ccccc3)[nH]2)O1 (stereo unspecified),inhibition,[2],78%
CO[C@H]1C[C@H](O)C[C@@H](CSc2nc(-c3ccccc3)c(-c3ccccc3)[nH]2)O1,inhibition,[1],92%
same,IC50,[3],0.09 µM
CC(C)(C)c1ccc(-c2nc(SC[C@H]3C[C@@](C)(O)CC(=O)O3)[nH]c2-c2ccc(C(C)(C)C)cc2)cc1.CC(C)(C)c1ccc(-c2nc(SC[C@H]3C[C@](C)(O)CC(=O)O3)[nH]c2-c2ccc(C(C)(C)C)cc2)cc1,inhibition,[1],32%
COc1ccc(-c2nc(S)[nH]c2-c2ccc(OC)cc2)cc1,inhibition,[2],42%
c1ccc(-c2nc(SCCC3OCCCO3)[nH]c2-c2ccccc2)cc1,inhibition,[1],80%
same,IC50,[3],0.73 µM
C[C@@]1(O)CC(=O)O[C@@H](CSc2nc(-c3ccccc3)c(-c3ccccc3)o2)C1.C[C@]1(O)CC(=O)O[C@@H](CSc2nc(-c3ccccc3)c(-c3ccccc3)o2)C1,inhibition,[2],13%
COc1cccc(-c2nc(SCC3C[C@](C)(O)CC(=O)O3)[nH]c2-c2cccc(OC)c2)c1 (stereo partly specified),inhibition,[2],97%
same,IC50,[3],0.57 µM
CC(C)c1ccc(-c2nc(SC[C@H]3C[C@@](C)(O)CC(=O)O3)[nH]c2-c2ccc(C(C)C)cc2)cc1.CC(C)c1ccc(-c2nc(SC[C@H]3C[C@](C)(O)CC(=O)O3)[nH]c2-c2ccc(C(C)C)cc2)cc1,inhibition,[1],90%
same,IC50,[3],0.23 µM
O=C(O)CCC(O)CSc1nc(-c2ccccc2)c(-c2ccccc2)[nH]1 (stereo unspecified),inhibition,[2],76%
CCOC(CSc1nc(-c2ccccn2)c(-c2ccccn2)[nH]1)OCC,inhibition,[2],15%
CC1=CC(=O)OC(CSc2nc(-c3ccc(F)cc3)c(-c3ccc(F)cc3)[nH]2)C1 (stereo unspecified),inhibition,[2],96%
same,IC50,[3],0.61 µM
COc1ccc(-c2nc(SCC3C[C@@](C)(O)CC(=O)O3)[nH]c2-c2ccc(OC)cc2)cc1 (stereo partly specified),inhibition,[2],96%
same,IC50,[3],0.34 µM
C[C@@]1(O)CC(=O)OC(CSc2nc(-c3cccc(Cl)c3)c(-c3cccc(Cl)c3)[nH]2)C1 (stereo partly specified),inhibition,[1],93%
same,IC50,[3],0.11 µM
Cn1c(SC[C@H]2C[C@@](C)(O)CC(=O)O2)nc(-c2ccccc2)c1-c1ccccc1.Cn1c(SC[C@H]2C[C@](C)(O)CC(=O)O2)nc(-c2ccccc2)c1-c1ccccc1,inhibition,[2],90%
same,IC50,[3],2.6 µM
COc1ccc(-c2nc(SCC3C[C@](C)(O)CC(=O)O3)[nH]c2-c2ccc(OC)cc2)cc1 (stereo partly specified),inhibition,[2],87%
same,IC50,[3],0.42 µM
CC1=CC(=O)OC(CSc2nc(-c3ccc(Cl)cc3)c(-c3ccc(Cl)cc3)[nH]2)C1 (stereo unspecified),inhibition,[1],77%
C[C@@]1(O)CC(=O)O[C@@H](CSc2nc(-c3ccccc3)c(-c3ccccc3)n2-c2ccccc2)C1.C[C@]1(O)CC(=O)O[C@@H](CSc2nc(-c3ccccc3)c(-c3ccccc3)n2-c2ccccc2)C1,inhibition,[2],32%
C[C@@]1(O)CC(=O)O[C@@H](CSc2nc(-c3ccc(C(F)(F)F)cc3)c(-c3ccc(C(F)(F)F)cc3)[nH]2)C1.C[C@]1(O)CC(=O)O[C@@H](CSc2nc(-c3ccc(C(F)(F)F)cc3)c(-c3ccc(C(F)(F)F)cc3)[nH]2)C1,inhibition,[2],95%
same,IC50,[3],1 µM
Cc1ccc(-c2nc(SC[C@H]3C[C@@](C)(O)CC(=O)O3)[nH]c2-c2ccc(C)cc2)cc1.Cc1ccc(-c2nc(SC[C@H]3C[C@](C)(O)CC(=O)O3)[nH]c2-c2ccc(C)cc2)cc1,inhibition,[2],99%
same,IC50,[3],0.17 µM
O=C1CC(O)CC(CSc2nc(-c3ccccc3)c(-c3ccccc3)[nH]2)O1 (stereo unspecified),inhibition,[1],89%
same,IC50,[3],0.91 µM
COc1ccccc1-c1nc(SC[C@H]2C[C@@](C)(O)CC(=O)O2)[nH]c1-c1ccccc1OC.COc1ccccc1-c1nc(SC[C@H]2C[C@](C)(O)CC(=O)O2)[nH]c1-c1ccccc1OC,inhibition,[1],29%

# Reference: ChEMBL document CHEMBL1125365, “Acyl-CoA:cholesterol O-acyl transferase (ACAT) inhibitors. 1. 2-(Alkylthio)-4,5-diphenyl-1H-imidazoles as potent inhibitors of ACAT” (J Med Chem, 1992)
